Legend:
Rattus norvegicus [1] = species: Rattus norvegicus; test: Radioactivity distribution in brain of tumor-bearing fischer rat after injection of [18F]fluoro-2-methylpropanoic acid after 120 min; assay type: ADME, organism-based; settings: in vivo, 2 h
Outline: (§1)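 Male Fischer 344 rats carried intracranial 9L gliosarcoma, implanted stereotactically (4×10^4 cells) and used 17–19 days later. Awake restrained rats got ~35 μCi of tracer in 0.3 mL sterile water by tail-vein injection and were killed at 5, 60 or 120 min. Tissues were weighed and gamma-counted, and counts were decay-corrected to %ID/g. Results are mean ± standard error; n = 4 at 5 and 120 min, n = 5 at 60 min.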

Rattus norvegicus [2] = species: Rattus norvegicus; test: Radioactivity distribution in pancreas of tumor-bearing fischer rat after injection of [18F]fluoro-2-methylpropanoic acid after 120 min; assay type: ADME, organism-based; settings: in vivo, 2 h
Outline: (§2)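 Male Fischer 344 rats carried intracranial 9L gliosarcoma, stereotactically implanted (4×10^4 cells) and used 17–19 days later. Awake, restrained animals received about 35 μCi tracer in 0.3 mL sterile water via the tail vein and were killed at 5, 60 or 120 min (n = 4–5). Tissues were weighed, gamma-counted, decay-corrected and reported as %ID/g ± standard error.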

Rattus norvegicus [3] = species: Rattus norvegicus; test: Radioactivity distribution in heart of normal fischer rat after injection of [18F]fluoro-2-methylpropanoic acid after 120 min.; assay type: ADME, organism-based; settings: in vivo, 2 h
Outline: (§3)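 Normal male Fischer 344 rats (200–250 g), anesthetized with i.m. ketamine:xylazine (1:1), got ~85 μCi of tracer in 0.3 mL sterile water i.v. via tail-vein catheter. Groups of four were killed at 5, 30, 60 or 120 min. Tissues were weighed and gamma-counted against dose standards, and counts were decay-corrected to %ID/g. Results are mean ± standard error (n = 4), compared by one-way ANOVA.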

Rattus norvegicus [4] = species: Rattus norvegicus; test: Radioactivity distribution in kidney of normal fischer rat after injection of [18F]fluoro-2-methylpropanoic acid after 120 min.; assay type: ADME, organism-based; settings: in vivo, 2 h; outline: as §3
Rattus norvegicus [5] = species: Rattus norvegicus; test: Radioactivity distribution in lung of normal fischer rat after injection of [18F]fluoro-2-methylpropanoic acid after 120 min.; assay type: ADME, organism-based; settings: in vivo, 2 h
Outline: (§4)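 Male Fischer 344 rats (200–250 g), fed ad libitum, anesthetized with intramuscular ketamine:xylazine (1:1, 0.1 mL/100 g). About 85 μCi tracer in 0.3 mL sterile water was given by tail-vein catheter. Groups of four were killed at 5, 30, 60 or 120 min. Tissues were weighed and gamma-counted against dose standards, decay-corrected, and expressed as %ID/g (mean ± standard error).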

Rattus norvegicus [6] = species: Rattus norvegicus; test: Radioactivity distribution in pancreas of tumor-bearing fischer rat after injection of [18F]-fluoro-2-methylpropanoic acid after 5 min; assay type: ADME, organism-based; settings: in vivo; outline: as §2
Rattus norvegicus [7] = species: Rattus norvegicus; test: Radioactivity distribution in heart of normal fischer rat after injection of [18F]fluoro-2-methylpropanoic acid after 5 min.; assay type: ADME, organism-based; settings: in vivo; outline: as §3
Rattus norvegicus [8] = species: Rattus norvegicus; test: Radioactivity distribution in blood of normal fischer rat after injection of [18F]fluoro-2-methylpropanoic acid after 120 min.; assay type: ADME, organism-based; settings: in vivo, 2 h; outline: as §3
Rattus norvegicus [9] = species: Rattus norvegicus; test: Radioactivity distribution in muscle of normal fischer rat after injection of [18F]-fluoro-2-methylpropanoic acid after 5 min.; assay type: ADME, organism-based, Muscle tissue; settings: in vivo; outline: as §4
Rattus norvegicus [10] = species: Rattus norvegicus; test: Radioactivity distribution in bone of tumor-bearing fischer rat after injection of [18F]fluoro-2-methylpropanoic acid after 5 min; assay type: ADME, organism-based, Bone element; settings: in vivo; outline: as §1
Rattus norvegicus [11] = species: Rattus norvegicus; test: Radioactivity distribution in blood of normal fischer rat after injection of [18F]fluoro-2-methylpropanoic acid after 60 min.; assay type: ADME, organism-based; settings: in vivo, 1 h; outline: as §3
Rattus norvegicus [12] = species: Rattus norvegicus; test: Radioactivity distribution in kidney of normal fischer rat after injection of [18F]fluoro-2-methylpropanoic acid after 5 min.; assay type: ADME, organism-based; settings: in vivo; outline: as §4
Rattus norvegicus [13] = species: Rattus norvegicus; test: Radioactivity distribution in liver of normal fischer rat after injection of [18F]fluoro-2-methylpropanoic acid after 60 min.; assay type: ADME, organism-based; settings: in vivo, 1 h; outline: as §4
Rattus norvegicus [14] = species: Rattus norvegicus; test: Radioactivity distribution in spleen of tumor-bearing fischer rat after injection of [18F]fluoro-2-methylpropanoic acid after 60 min; assay type: ADME, organism-based; settings: in vivo, 1 h
Outline: (§5)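 Male Fischer rats had 4×10^4 9L gliosarcoma cells implanted stereotactically into the brain, 3 mm right of midline, 1 mm anterior to bregma, 5 mm deep. They were used 17–19 days later. Awake, restrained rats got ~35 μCi in 0.3 mL sterile water by tail vein and were killed at 5, 60 or 120 min. Tissues, tumor and contralateral brain were gamma-counted, decay-corrected, as %ID/g, mean ± SE, n = 4–5.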

Rattus norvegicus [15] = species: Rattus norvegicus; test: Radioactivity distribution in bone of normal fischer rat after injection of [18F]fluoro-2-methylpropanoic acid after 60 min.; assay type: ADME, organism-based, Bone element; settings: in vivo, 1 h; outline: as §3
Rattus norvegicus [16] = species: Rattus norvegicus; test: Radioactivity distribution in pancreas of normal fischer rat after injection of [18F]fluoro-2-methylpropanoic acid after 30 min.; assay type: ADME, organism-based; settings: in vivo, 0.5 h; outline: as §4
Rattus norvegicus [17] = species: Rattus norvegicus; test: Radioactivity distribution in liver of tumor-bearing fischer rat after injection of [18F]fluoro-2-methylpropanoic acid after 5 min; assay type: ADME, organism-based; settings: in vivo; outline: as §2
Rattus norvegicus [18] = species: Rattus norvegicus; test: Radioactivity distribution in heart of tumor-bearing fischer rat after injection of [18F]fluoro-2-methylpropanoic acid after 120 min; assay type: ADME, organism-based; settings: in vivo, 2 h; outline: as §1
Rattus norvegicus [19] = species: Rattus norvegicus; test: Radioactivity distribution in lung of normal fischer rat after injection of [18F]fluoro-2-methylpropanoic acid after 30 min.; assay type: ADME, organism-based; settings: in vivo, 0.5 h; outline: as §4
Rattus norvegicus [20] = species: Rattus norvegicus; test: Radioactivity distribution in bone of normal fischer rat after injection of [18F]fluoro-2-methylpropanoic acid after 5 min.; assay type: ADME, organism-based, Bone element; settings: in vivo; outline: as §3
Rattus norvegicus [21] = species: Rattus norvegicus; test: Radioactivity distribution in muscle of normal fischer rat after injection of [18F]-fluoro-2-methylpropanoic acid after 60 min.; assay type: ADME, organism-based, Muscle tissue; settings: in vivo, 1 h; outline: as §4
Rattus norvegicus [22] = species: Rattus norvegicus; test: Radioactivity distribution in brain of normal fischer rat after injection of [18F]fluoro-2-methylpropanoic acid after 30 min.; assay type: ADME, organism-based; settings: in vivo, 0.5 h; outline: as §3
Rattus norvegicus [23] = species: Rattus norvegicus; test: Radioactivity distribution in tumor of tumor-bearing fischer rat after injection of [18F]fluoro-2-methylpropanoic acid after 120 min; assay type: ADME, organism-based; settings: in vivo, 2 h; outline: as §5
Rattus norvegicus [24] = species: Rattus norvegicus; test: Radioactivity distribution in heart of normal fischer rat after injection of [18F]-fluoro-2-methylpropanoic acid after 60 min.; assay type: ADME, organism-based; settings: in vivo, 1 h; outline: as §3
Rattus norvegicus [25] = species: Rattus norvegicus; test: Radioactivity distribution in pancreas of normal fischer rat after injection of [18F]fluoro-2-methylpropanoic acid after 5 min.; assay type: ADME, organism-based; settings: in vivo; outline: as §4
Rattus norvegicus [26] = species: Rattus norvegicus; test: Radioactivity distribution in spleen of normal fischer rat after injection of [18F]fluoro-2-methylpropanoic acid after 120 min.; assay type: ADME, organism-based; settings: in vivo, 2 h
Outline: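 Male Fischer 344 rats (200–250 g), fed ad libitum, under intramuscular ketamine:xylazine anesthesia, got ~85 μCi radiotracer in 0.3 mL sterile water by tail-vein catheter. Groups of four were killed at 5, 30, 60 or 120 min. Dissected tissues were weighed and gamma-counted with dose standards. Counts were decay-corrected and given as %ID/g, mean ± standard error. Tissues were compared by one-way ANOVA.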

Rattus norvegicus [27] = species: Rattus norvegicus; test: Radioactivity distribution in bone of normal fischer rat after injection of [18F]fluoro-2-methylpropanoic acid after 120 min.; assay type: ADME, organism-based, Bone element; settings: in vivo, 2 h; outline: as §3
Rattus norvegicus [28] = species: Rattus norvegicus; test: Radioactivity distribution in blood of tumor-bearing fischer rat after injection of [18F]fluoro-2-methylpropanoic acid after 120 min; assay type: ADME, organism-based; settings: in vivo, 2 h; outline: as §1
Rattus norvegicus [29] = species: Rattus norvegicus; test: Radioactivity distribution in pancreas of tumor-bearing fischer rat after injection of [18F]-fluoro-2-methylpropanoic acid after 60 min; assay type: ADME, organism-based; settings: in vivo, 1 h; outline: as §2
Rattus norvegicus [30] = species: Rattus norvegicus; test: Radioactivity distribution in muscle of tumor-bearing fischer rat after injection of [18F]-fluoro-2-methylpropanoic acid after 5 min; assay type: ADME, organism-based, Muscle tissue; settings: in vivo; outline: as §2
Rattus norvegicus [31] = species: Rattus norvegicus; test: Radioactivity distribution in lung of tumor-bearing fischer rat after injection of [18F]fluoro-2-methylpropanoic acid after 60 min; assay type: ADME, organism-based; settings: in vivo, 1 h; outline: as §2
Rattus norvegicus [32] = species: Rattus norvegicus; test: Radioactivity distribution in lung of normal fischer rat after injection of [18F]fluoro-2-methylpropanoic acid after 5 min.; assay type: ADME, organism-based; settings: in vivo; outline: as §4
Rattus norvegicus [33] = species: Rattus norvegicus; test: Radioactivity distribution in bone of normal fischer rat after injection of [18F]-fluoro-2-methylpropanoic acid after 30 min.; assay type: ADME, organism-based, Bone element; settings: in vivo, 0.5 h; outline: as §3
Rattus norvegicus [34] = species: Rattus norvegicus; test: Radioactivity distribution in testis of tumor-bearing fischer rat after injection of [18F]fluoro-2-methylpropanoic acid after 5 min; assay type: ADME, organism-based; settings: in vivo; outline: as §5

## CC(N)(C[18F])C(=O)O.Cl (centres undefined)
Rattus norvegicus [1]
  ID/g: 0.05%
Rattus norvegicus [2]
  ID/g: 1.42%
Rattus norvegicus [3]
  ID/g: 0.23%
Rattus norvegicus [4]
  ID/g: 2.97%
Rattus norvegicus [5]
  ID/g: 0.37%
Rattus norvegicus [6]
  ID/g: 5.31%
Rattus norvegicus [7]
  ID/g: 0.29%
Rattus norvegicus [8]
  ID/g: 0.15%
Rattus norvegicus [9]
  ID/g: 0.22%
Rattus norvegicus [10]
  ID/g: 0.38%
Rattus norvegicus [11]
  ID/g: 0.22%
Rattus norvegicus [12]
  ID/g: 6.36%
Rattus norvegicus [13]
  ID/g: 0.5%
Rattus norvegicus [14]
  ID/g: 0.55%
Rattus norvegicus [15]
  ID/g: 0.19%
Rattus norvegicus [16]
  ID/g: 2.93%
Rattus norvegicus [17]
  ID/g: 0.77%
Rattus norvegicus [18]
  ID/g: 0.22%
Rattus norvegicus [19]
  ID/g: 0.54%
Rattus norvegicus [20]
  ID/g: 0.27%
Rattus norvegicus [21]
  ID/g: 0.26%
Rattus norvegicus [22]
  ID/g: 0.05%
Rattus norvegicus [23]
  ID/g: 1.87%
Rattus norvegicus [24]
  ID/g: 0.28%
Rattus norvegicus [25]
  ID/g: 3.46%
Rattus norvegicus [26]
  ID/g: 0.33%
Rattus norvegicus [27]
  ID/g: 0.13%
Rattus norvegicus [28]
  ID/g: 0.16%
Rattus norvegicus [29]
  ID/g: 2.86%
Rattus norvegicus [30]
  ID/g: 0.39%
Rattus norvegicus [31]
  ID/g: 0.38%
Rattus norvegicus [32]
  ID/g: 0.55%
Rattus norvegicus [33]
  ID/g: 0.22%
Rattus norvegicus [34]
  ID/g: 0.22%

— ChEMBL document CHEMBL1135739, “Radiolabeled amino acids for tumor imaging with PET: radiosynthesis and biological evaluation of 2-amino-3-[18F]fluoro-2-methylpropanoic acid and 3-[18F]fluoro-2-methyl-2-(methylamino)propanoic acid” (J Med Chem, 2002)
